The source made the active and inactive calls.
Key:
Cortical neurone [1] = assay: Neuroprotective activity against kainate-induced cell damage in mouse primary cortical neurons assessed as reduction in kainate-induced neurofilament loss by measuring increase in MAPK level at 1 uM pretreated followed by kainate challenge measured after 18 hrs by fluorescence assay; type: functional, cell-based; settings: in the assay text read “MAP2” for “MAPK”
Outline: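 Mouse primary cortical neurons cultured as previously described; dendritic processes stained with anti-MAP2 antibody. Cell-profile perimeter measured by image analysis, each condition normalized to kainate-only.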

Cortical neurone [2] = assay: Neuroprotective activity against kainate-induced cell damage in mouse primary cortical neurons assessed as reversal of kainate-induced reduction in calcium flux by fura-2-AM dye based fluorescence assay; type: functional
Outline: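 Mouse primary cortical neurons loaded with fura-2AM for 45 min, washed, then depolarized with 10 mM KCl to drive Ca2+ entry through voltage-gated calcium channels. Flux read on a plate-based system.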

Cortical neurone [3] = assay: Neuroprotective activity against kainate-induced cell death in mouse primary cortical neurons by MTT assay; type: functional, cell-based
Cortical neurone [4] = assay: Neuroprotective activity against kainate-induced cell death in mouse primary cortical neurons by cell counting method; type: functional, cell-based
Cortical neurone [5] = assay: Neuroprotective activity against kainate-induced cell death in mouse primary cortical neurons by caspase activation method; type: functional, cell-based
Mus musculus [6] = species on record: Mus musculus; assay: Neuroprotective activity against kainate-induced cell death in mouse primary motor neurons by MTT assay; type: functional
Mus musculus [7] = species on record: Mus musculus; assay: Neuroprotective activity against kainate-induced cell death in mouse primary motor neurons by cell counting method; type: functional
Mus musculus [8] = species on record: Mus musculus; assay: Neuroprotective activity against kainate-induced cell death in mouse primary motor neurons by caspase activation method; type: functional
Mus musculus [9] = species on record: Mus musculus; assay: Neuroprotective activity against kainate-induced cell damage in mouse primary motor neurons assessed as reversal of kainate-induced neuronal length preceding cell death by fluorescence assay; type: functional
Outline: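 Mouse primary motor neurons, fixed after treatment and stained with SMI-32 for neurofilaments, then fluorescently imaged. Sholl analysis counted process intersections at each 100 μm radius from the cell centre. Ten cells per condition, three independent experiments, data pooled.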

| SMILES | Activity (Cortical neurone [1]) | Activity (Cortical neurone [2]) | Activity (Cortical neurone [3]) | Activity (Cortical neurone [4]) | Activity (Cortical neurone [5]) | Activity (Mus musculus [6]) | Activity (Mus musculus [7]) | Activity (Mus musculus [8]) | Activity (Mus musculus [9]) |
| --- | --- | --- | --- | --- | --- | --- | --- | --- | --- |
| CCc1ccc(-c2cn(CCn3c(=N)sc4cc(OC(F)(F)F)ccc43)nn2)cc1 | Active | Active | inactive | inactive | inactive | inactive | inactive | inactive | inactive |
| N=c1sc2cc(OC(F)(F)F)ccc2n1CCn1cc(-c2ccc(Br)cc2)nn1 | Active | Active | inactive | inactive | inactive | inactive | inactive | inactive | inactive |
| N=c1sc2cc(OC(F)(F)F)ccc2n1CCn1cc(-c2ccc(F)cc2)nn1 | inactive | Active | inactive | inactive | inactive | inactive | inactive | inactive |  |
| N=c1sc2cc(OC(F)(F)F)ccc2n1CCn1cc(-c2cc(F)cc(F)c2)nn1 | inactive | Active | inactive | inactive | inactive | inactive | inactive | inactive |  |
| CCCc1ccc(-c2cn(CCn3c(=N)sc4cc(OC(F)(F)F)ccc43)nn2)cc1 | inactive | Active | inactive | inactive | inactive | inactive | inactive | inactive |  |
| Cc1ccccc1-c1cn(CCn2c(=N)sc3cc(OC(F)(F)F)ccc32)nn1 | inactive | Active | inactive | inactive | inactive | inactive | inactive | inactive |  |
| N=c1sc2cc(OC(F)(F)F)ccc2n1CCn1cc(-c2ccsc2)nn1 | inactive | Active | inactive | inactive | inactive | inactive | inactive | inactive |  |
| N=c1sc2cc(OC(F)(F)F)ccc2n1CCn1cc(-c2ccccc2C(F)(F)F)nn1 | inactive | Active | inactive | inactive | inactive | inactive | inactive | inactive |  |
| CCCc1cn(CCn2c(=N)sc3cc(OC(F)(F)F)ccc32)nn1 | inactive | Active | inactive | inactive | inactive | inactive | inactive | inactive |  |
| CCCCCc1ccc(-c2cn(CCn3c(=N)sc4cc(OC(F)(F)F)ccc43)nn2)cc1 | inactive | Active | inactive | inactive | inactive | inactive | inactive | inactive |  |
| COc1ccc(-c2cn(CCn3c(=N)sc4cc(OC(F)(F)F)ccc43)nn2)cc1 | inactive | Active | inactive | inactive | inactive | inactive | inactive | inactive |  |
| N=c1sc2cc(OC(F)(F)F)ccc2n1CCn1cc(-c2ccccc2Br)nn1 | inactive | Active | inactive | inactive | inactive | inactive | inactive | inactive |  |
| N=c1sc2cc(OC(F)(F)F)ccc2n1CCn1cc(-c2cccc3ccccc23)nn1 | inactive | Active | inactive | inactive | inactive | inactive | inactive | inactive |  |
| COc1cccc(-c2cn(CCn3c(=N)sc4cc(OC(F)(F)F)ccc43)nn2)c1 | inactive | Active | inactive | inactive | inactive | inactive | inactive | inactive |  |
| N=c1sc2cc(OC(F)(F)F)ccc2n1CCn1cc(-c2cccs2)nn1 | Active | Active | inactive | inactive | inactive | inactive | inactive | inactive |  |
| N=c1sc2cc(OC(F)(F)F)ccc2n1CCn1cc(-c2cc(F)c(F)c(F)c2)nn1 | inactive | Active | inactive | inactive | inactive | inactive | inactive | inactive |  |
| N=c1sc2cc(OC(F)(F)F)ccc2n1CCn1cc(C2CC2)nn1 | inactive | Active | inactive | inactive | inactive | inactive | inactive | inactive |  |
| N=c1sc2cc(OC(F)(F)F)ccc2n1CCn1cc(-c2ccccc2Cl)nn1 | inactive | Active | inactive | inactive | inactive | inactive | inactive | inactive |  |
| N=c1sc2cc(OC(F)(F)F)ccc2n1CCn1cc(-c2cc(C(F)(F)F)cc(C(F)(F)F)c2)nn1 | inactive | Active | inactive | inactive | inactive | inactive | inactive | inactive |  |
| CCCCc1ccc(-c2cn(CCn3c(=N)sc4cc(OC(F)(F)F)ccc43)nn2)cc1 | inactive | Active | inactive | inactive | inactive | inactive | inactive | inactive |  |
| N=c1sc2cc(OC(F)(F)F)ccc2n1CCn1cc(Cc2ccccc2)nn1 | inactive | Active | inactive | inactive | inactive | inactive | inactive | inactive |  |
